Results from ChEMBL document CHEMBL4689842, “EUbOPEN Chemogenomics Library wave 1” (2021).

Test system: U2OS
Test: Multiplex assay against U2OS
Type: toxicity, cell-based
Details: human
Procedure, shortened: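 Cells were classed with CellPathfinder machine-learning gating, first as Hoechst high-intensity objects or normal cells, then (normal cells) as healthy, pyknosed or fragmented nuclei, and finally (pyknosed cells) as mitotic or apoptotic. Staining of live cells at seeding used Hoechst33342, BioTracker Green Microtubule Cytoskeleton Dye, MitoTracker Red and Annexin V Alexa Fluor 680, with imaging on a CQ1 microscope at 37°C and 5% CO2 after compound addition. Tubulin, mitochondrial-mass and membrane-permeability phenotypes are per cents of healthy-nucleus cells.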

[1] = 12 h, 1 µM, compound concentration 1 uM, replicate 1
[2] = 12 h, 1 µM, compound concentration 1 uM, replicate 2
[3] = 12 h, 10 µM, compound concentration 10 uM, replicate 1
[4] = 12 h, 10 µM, compound concentration 10 uM, replicate 2
[5] = 24 h, 1 µM, compound concentration 1 uM, replicate 1
[6] = 24 h, 1 µM, compound concentration 1 uM, replicate 2
[7] = 24 h, 10 µM, compound concentration 10 uM, replicate 1
[8] = 24 h, 10 µM, compound concentration 10 uM, replicate 2

In the case of CCCS(=O)(=O)Nc1ccc(F)c(C(=O)c2c[nH]c3ncc(Cl)cc23)c1F [PLX-4720], the “Population Apoptotic (%)” value [1] is reported as 55%, the “Population Fragmented Nuclei (%)” value [1] is reported as 6% and the “Population Healthy Nuclei (%)” value [1] is reported as 88%. For the same compound, the “Population Hoechst High Intensity Objects (%)” value [1] was 2%, the “Population Membrane Permeable-Phenotype (%)” value [1] was 14% and the “Population Mitochondria Different-Phenotype (%)” value [1] was 21%. The “Population Mitotic Cells (%)” value [1] was 44%, the “Population Normal (%)” value [1] was 97% and the “Population Pyknosed Nuclei (%)” value [1] was 5%. The “Population Tubulin-Different-Phenotype (%)” value [1] was 26%, the “Total Cell Count” value [1] was 145 and the “Population Apoptotic (%)” value [2] was 33%. For the same compound, the “Population Fragmented Nuclei (%)” value [2] was 7%, the “Population Healthy Nuclei (%)” value [2] was 89% and the “Population Hoechst High Intensity Objects (%)” value [2] was 15%. The “Population Membrane Permeable-Phenotype (%)” value [2] was 12%, the “Population Mitochondria Different-Phenotype (%)” value [2] was 24% and the “Population Mitotic Cells (%)” value [2] was 66%. For the same compound, the “Population Normal (%)” value [2] was 84%, the “Population Pyknosed Nuclei (%)” value [2] was 3% and the “Population Tubulin-Different-Phenotype (%)” value [2] was 28%. The “Total Cell Count” value [2] was 153, the “Population Apoptotic (%)” value [3] was 50% and the “Population Healthy Nuclei (%)” value [3] was 89%. The “Population Hoechst High Intensity Objects (%)” value [3] was 3%, the “Population Membrane Permeable-Phenotype (%)” value [3] was 8% and the “Population Mitochondria Different-Phenotype (%)” value [3] was 30%. For the same compound, the “Population Mitotic Cells (%)” value [3] was 50%, the “Population Normal (%)” value [3] was 96% and the “Population Pyknosed Nuclei (%)” value [3] was 4%. For the same compound, the “Population Tubulin-Different-Phenotype (%)” value [3] was 26%, the “Total Cell Count” value [3] was 164 and the “Population Apoptotic (%)” value [4] was 0%. For the same compound, the “Population Fragmented Nuclei (%)” value [4] was 6%, the “Population Healthy Nuclei (%)” value [4] was 88% and the “Population Hoechst High Intensity Objects (%)” value [4] was 9%. For the same compound, the “Population Membrane Permeable-Phenotype (%)” value [4] was 11%, the “Population Mitochondria Different-Phenotype (%)” value [4] was 31% and the “Population Mitotic Cells (%)” value [4] was 100%. The “Population Normal (%)” value [4] was 90%, the “Population Pyknosed Nuclei (%)” value [4] was 5% and the “Population Tubulin-Different-Phenotype (%)” value [4] was 23%. The “Total Cell Count” value [4] was 101, the “Population Apoptotic (%)” value [5] was 43% and the “Population Fragmented Nuclei (%)” value [5] was 5%. For the same compound, the “Population Healthy Nuclei (%)” value [5] was 86%, the “Population Hoechst High Intensity Objects (%)” value [5] was 3% and the “Population Membrane Permeable-Phenotype (%)” value [5] was 16%. For the same compound, the “Population Mitochondria Different-Phenotype (%)” value [5] was 26%, the “Population Mitotic Cells (%)” value [5] was 56% and the “Population Normal (%)” value [5] was 96%. The “Population Pyknosed Nuclei (%)” value [5] was 7%, the “Population Tubulin-Different-Phenotype (%)” value [5] was 22% and the “Total Cell Count” value [5] was 201. The “Population Apoptotic (%)” value [6] was 11%, the “Population Fragmented Nuclei (%)” value [6] was 3% and the “Population Healthy Nuclei (%)” value [6] was 88%. The “Population Hoechst High Intensity Objects (%)” value [6] was 11%, the “Population Membrane Permeable-Phenotype (%)” value [6] was 9% and the “Population Mitochondria Different-Phenotype (%)” value [6] was 25%. The “Population Mitotic Cells (%)” value [6] was 88%, the “Population Normal (%)” value [6] was 88% and the “Population Pyknosed Nuclei (%)” value [6] was 8%. The “Population Tubulin-Different-Phenotype (%)” value [6] was 23%, the “Total Cell Count” value [6] was 198 and the “Population Apoptotic (%)” value [7] was 20%. The “Population Fragmented Nuclei (%)” value [7] was 2%, the “Population Healthy Nuclei (%)” value [7] was 92% and the “Population Hoechst High Intensity Objects (%)” value [7] was 2%. The “Population Membrane Permeable-Phenotype (%)” value [7] was 5%, the “Population Mitochondria Different-Phenotype (%)” value [7] was 32% and the “Population Mitotic Cells (%)” value [7] was 80%. For the same compound, the “Population Normal (%)” value [7] was 97%, the “Population Pyknosed Nuclei (%)” value [7] was 5% and the “Population Tubulin-Different-Phenotype (%)” value [7] was 24%. The “Total Cell Count” value [7] was 152, the “Population Apoptotic (%)” value [8] was 57% and the “Population Fragmented Nuclei (%)” value [8] was 4%. The “Population Healthy Nuclei (%)” value [8] was 91%, the “Population Hoechst High Intensity Objects (%)” value [8] was 7% and the “Population Membrane Permeable-Phenotype (%)” value [8] was 7%. The “Population Mitochondria Different-Phenotype (%)” value [8] was 38%, the “Population Mitotic Cells (%)” value [8] was 42% and the “Population Normal (%)” value [8] was 92%. For the same compound, the “Population Pyknosed Nuclei (%)” value [8] was 3%, the “Population Tubulin-Different-Phenotype (%)” value [8] was 32% and the “Total Cell Count” value [8] was 93.
